Molecular target: T1, Phosphatidylserine lipase ABHD16A (Homo sapiens, UniProt O95870)
T1 sequence (O95870 whole entry): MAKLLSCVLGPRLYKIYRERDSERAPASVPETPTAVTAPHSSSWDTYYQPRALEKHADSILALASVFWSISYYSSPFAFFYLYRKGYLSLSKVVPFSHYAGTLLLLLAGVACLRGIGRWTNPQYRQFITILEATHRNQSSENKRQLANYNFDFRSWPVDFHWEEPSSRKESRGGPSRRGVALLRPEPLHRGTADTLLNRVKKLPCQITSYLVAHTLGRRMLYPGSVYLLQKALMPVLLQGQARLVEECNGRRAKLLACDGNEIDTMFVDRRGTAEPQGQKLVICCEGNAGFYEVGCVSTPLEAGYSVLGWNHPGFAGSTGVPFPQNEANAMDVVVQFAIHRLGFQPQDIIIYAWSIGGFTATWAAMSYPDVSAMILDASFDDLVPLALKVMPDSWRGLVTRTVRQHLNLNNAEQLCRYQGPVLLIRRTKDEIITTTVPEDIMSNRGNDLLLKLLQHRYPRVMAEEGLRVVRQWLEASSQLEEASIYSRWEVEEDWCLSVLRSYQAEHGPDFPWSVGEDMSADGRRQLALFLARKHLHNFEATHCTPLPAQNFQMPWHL
Assay: Inhibition of ABHD16A (unknown origin)
Outline: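 Lysates of HEK293 cells transiently overexpressing human ABHD16A were pretreated for 30 min with DMSO (control) or inhibitor. 1-LG substrate (25 µM final) was then added, and liberated glycerol was measured. Screening was at 10 µM as % control activity (n=2-3). Dose-response used 0.1-100 µM, duplicate wells from two independent experiments, giving IC50.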

With COc1nn(-c2ccc(F)cc2)c(=O)o1 as the molecule, how does the IC50 read?
Its IC50 is 32 nM.

Reference: BindingDB's records for doi:10.1021/acsmedchemlett.8b00442 (University of Helsinki, 2018)
